Test results as given in ChEMBL document CHEMBL1122996, “Interactions of apomorphine with serum and tissue proteins” (J Med Chem, 1985).
“And” between values parts separate entries of the source, which are not always exact repeats. Identical values can stand only once.

Key:
[1] = organism: Homo sapiens; experiment: Percentage binding to human plasma proteins was determined by measuring HPLC peak at 1.00 micro g/ml concentration in plasma; assay type: cell-free
How it was run: (§1)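 Fresh plasma from fasted healthy human volunteers was spiked with 1-HCl plus [³H]-1 tracer. It was incubated 10 min at 37 °C and ultrafiltered through YMT membranes (1000g, 5 min, 37 °C). Ultrafiltrate was acidified with pH 3.0 acetate buffer containing carrier 1-HCl, argon-flushed and frozen at -15 °C. Phenyl-column HPLC was read by peak-eluate collection LSC, UV peak area, or radiochemical detection. % bound was calculated from total vs ultrafiltrate using a plasma water fraction of 0.93.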

[2] = organism: Mus musculus; experiment: Ratio of accumulation of radioactivity from 14 to 1 day in plasma contents; assay type: functional
How it was run: (§2)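 Male CD-1 mice (~35 g, 10 per group) received 1 at 30 mg/kg ip with [³H]-1 (0.153 mCi/kg), once or daily for 14 days, with free access to food and water. At 24 h after the last dose, plasma (infraorbital sinus), brain regions, kidney, liver and GI tract were taken for radioactivity counting. The accumulation ratio is radioactivity after 14 doses divided by radioactivity after 1 dose.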

[3] = organism: Rattus norvegicus; experiment: Percentage binding to rat plasma proteins at 1 ug/mL concentration of the compound; assay type: cell-free
How it was run: (§3)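 Plasma came from male Sprague-Dawley rats (~450 g, ether, vena cava blood, lithium heparin) or from six mature female swine (jugular catheter, heparinized). It was spiked with 1-HCl (10 ng–50 µg/mL) containing 0.5 mCi/mL [³H]-1. Samples were ultrafiltered as for human plasma, and the ultrafiltrate was analysed by HPLC peak-collection LSC. N = 4.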

[4] = target: T1, Albumin (Bos taurus, UniProt P02769); experiment: Covalent binding of compound to serum albumin after 1 hr when the level of [8,9-3H2]-1is 2.7 dpm *10e6 expressed as mol of drug/mol of serum albumin; conditions: cattle
T1 sequence (P02769 whole entry): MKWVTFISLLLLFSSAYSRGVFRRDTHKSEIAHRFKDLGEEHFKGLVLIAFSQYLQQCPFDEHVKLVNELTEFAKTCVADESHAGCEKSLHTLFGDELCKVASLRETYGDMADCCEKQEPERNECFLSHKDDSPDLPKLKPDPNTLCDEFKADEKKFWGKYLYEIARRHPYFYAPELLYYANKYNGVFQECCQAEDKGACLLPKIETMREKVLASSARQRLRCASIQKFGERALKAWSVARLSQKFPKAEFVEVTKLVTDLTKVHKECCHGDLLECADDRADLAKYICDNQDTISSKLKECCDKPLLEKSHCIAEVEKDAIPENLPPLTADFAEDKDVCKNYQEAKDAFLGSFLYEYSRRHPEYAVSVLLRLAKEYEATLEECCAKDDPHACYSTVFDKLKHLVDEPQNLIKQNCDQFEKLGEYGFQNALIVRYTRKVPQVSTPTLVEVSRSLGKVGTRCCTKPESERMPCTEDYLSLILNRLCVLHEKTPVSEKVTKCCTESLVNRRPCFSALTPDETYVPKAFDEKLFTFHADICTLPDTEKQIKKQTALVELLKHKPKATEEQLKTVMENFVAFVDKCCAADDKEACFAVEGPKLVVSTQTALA
How it was run: (§4)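 BSA (32 mg) with 2 mg apomorphine HCl hemihydrate plus tritiated [8,9-3H2]apomorphine at the level stated, in pH 7.4 phosphate buffer, 2.1 mL total, incubated 1 h. Incubates were extracted twice with ethyl acetate. Protein-bound radioactivity was measured by LSC after one of three workups: perchloric acid precipitation with repeated trifluoroacetic acid-ethanol washes; Sephadex G-25 gel filtration in 1% sodium lauryl sulfate buffer; or 4-day dialysis.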

[5] = organism: Mus musculus; experiment: Radio activity of [3H]-l in washed mice GI tract on day 1; assay type: functional, Gastrointestinal tract
How it was run: (§5)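 Male CD-1 mice (~35 g, n=10 per group) received apomorphine 30 mg/kg with [3H]-apomorphine (0.153 mCi/kg) ip, once or daily for 14 days. Killed 24 h after the last dose; GI tract (with contents or washed with distilled water), liver and kidney (rinsed of blood) and skeletal tissue taken. Radioactivity given as % of total dose; skeletal tissue as % dose/g wet weight.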

[6] = organism: Mus musculus; experiment: Radio activity covalently bound to striatum of mouse brain; assay type: functional
How it was run: (§6)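 Male CD-1 mice (~35 g, n=10) given apomorphine 30 mg/kg with [3H]-apomorphine (0.153 mCi/kg) ip daily for 14 days, killed 24 h after the last dose. Plasma from infraorbital sinus; brain split into striatum, cerebellum, forebrain without striatum. Protein-bound radioactivity expressed as µg/g protein (albumin equivalent; plasma µg/mL) and as % of total tissue radioactivity.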

[7] = organism: Rattus norvegicus; experiment: Percentage binding to rat plasma proteins at 10.0 ug/mL concentration of the compound; assay type: cell-free; how it was run: as §3
[8] = target: T1, Albumin; experiment: Covalent binding of compound to serum albumin after 1 hr when the level of [8,9-3H2]-1is 2.0 dpm *10e6 expressed as mol of drug/mol of serum albumin; conditions: cattle; how it was run: as §4
[9] = organism: Mus musculus; experiment: Radio activity covalently bound to plasma of mouse brain; assay type: functional; how it was run: as §6
[10] = organism: Mus musculus; experiment: Radio activity accumulation in forebrain without striatum (Excreatable reactivity) on day 1; assay type: functional
How it was run: (§7)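 Male CD-1 mice (~35 g, n=10 per group) given apomorphine 30 mg/kg fortified with [3H]-apomorphine (0.153 mCi/kg) ip, either once or daily for 14 days. Sampled 24 h after the last dose: plasma from infraorbital sinus (extractable and nonextractable radioactivity) and brain regions (striatum, cerebellum, forebrain without striatum). Radioactivity expressed as µg apomorphine equivalent per mL or per g […].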

[11] = organism: Mus musculus; experiment: Ratio of accumulation of radioactivity from 14 to 1 day in GI tract with its contents; assay type: functional, Gastrointestinal tract; how it was run: as §2
[12] = target: T1, Albumin; experiment: Covalent binding of compound to serum albumin after 1 hr when the level of [8,9-3H2]-1is 2.6 dpm *10e6; conditions: cattle; how it was run: as §4
[13] = organism: Mus musculus; experiment: Ratio of accumulation of radioactivity from 14 to 1 day in skeletal tissue (%dose/g of wet wt); assay type: functional; how it was run: as §2
[14] = organism: Sus scrofa; experiment: Percentage binding to swine plasma proteins at 100 ug/mL concentration of the compound; assay type: cell-free
[15] = organism: Mus musculus; experiment: Radio activity of [3H]-l in mice GI tract with its contents on day 1; assay type: functional, Gastrointestinal tract; how it was run: as §5
[16] = organism: Mus musculus; experiment: Percentage of covalently bound total in plasma of mouse; assay type: functional; how it was run: as §6
[17] = target: T1, Albumin; experiment: Covalent binding of compound to serum albumin after 1 hr when the level of [8,9-3H2]-1is 2.2 dpm *10e6 expressed as mol of drug/mol of serum albumin; conditions: cattle; how it was run: as §4
[18] = target: T1, Albumin; experiment: Covalent binding of compound to serum albumin after 1 hr when the level of [8,9-3H2]-1is 2.3 dpm *10e6; conditions: cattle; how it was run: as §4
[19] = organism: Sus scrofa; experiment: Percentage binding to swine plasma proteins a t0.01 ug/mL concentration of the compound; assay type: cell-free; how it was run: as §3
[20] = organism: Mus musculus; experiment: Radio activity accumulation in nonextractable radioactivity in plasma brain striatum (Excreatable reactivity) on day 1; assay type: functional; how it was run: as §7
[21] = organism: Mus musculus; experiment: Radio activity of [3H]-l in mice kidney on day 1; assay type: functional; how it was run: as §5
[22] = organism: Sus scrofa; experiment: Percentage binding to swine plasma proteins at 0.10 ug/mL concentration of the compound; assay type: cell-free; how it was run: as §3
[23] = organism: Mus musculus; experiment: Ratio of accumulation of radioactivity from 14 to 1 day in kidney; assay type: functional; how it was run: as §2
[24] = organism: Mus musculus; experiment: Radio activity accumulation in cerebellum (Excreatable reactivity) on day 1; assay type: functional; how it was run: as §7
[25] = organism: Homo sapiens; experiment: Percentage binding to human plasma proteins was determined by collecting HPLC eluate at 10.0 micro g/ml concentration of compound 1 in plasma; assay type: cell-free; how it was run: as §1
[26] = organism: Mus musculus; experiment: Radio activity accumulation in extractable reactivity in plasma (Excreatable reactivity) on day 1; assay type: functional; how it was run: as §7
[27] = organism: Sus scrofa; experiment: Percentage binding to swine plasma proteins at 10.0 ug/mL concentration of the compound; assay type: cell-free; how it was run: as §3
[28] = organism: Mus musculus; experiment: Radio activity in skeletal tissue(% dose/g of wet wt) contents on day 1; assay type: functional; how it was run: as §5
[29] = target: T1, Albumin; experiment: Covalent binding of compound to serum albumin after 1 hr when the level of [8,9-3H2]-1is 2.3 dpm *10e6 expressed as mol of drug/mol of BSA; conditions: cattle; how it was run: as §4
[30] = target: T1, Albumin; experiment: Covalent binding of compound to serum albumin after 1 hr when the level of [8,9-3H2]-1is 2.0 dpm *10e6; conditions: cattle; how it was run: as §4
[31] = target: T1, Albumin; experiment: Covalent binding of compound to serum albumin after 1 hr when the level of [8,9-3H2]-1is 2.2 dpm *10e6; conditions: cattle; how it was run: as §4
[32] = organism: Rattus norvegicus; experiment: Percentage binding to rat plasma proteins at 0.10 ug/mL concentration of the compound; assay type: cell-free; how it was run: as §3
[33] = organism: Sus scrofa; experiment: Percentage binding to swine plasma proteins at 1.00 ug/mL concentration of the compound; assay type: cell-free; how it was run: as §3
[34] = organism: Mus musculus; experiment: Radio activity accumulation in forebrain without striatum (Excreatable reactivity) on 14 days; assay type: functional; how it was run: as §7
[35] = organism: Homo sapiens; experiment: Percentage binding to human plasma proteins was determined by measuring HPLC peak at 50.0 micro g/ml concentration in plasma; assay type: cell-free; how it was run: as §1

## CN1CCc2cccc3c2[C@H]1Cc1ccc(O)c(O)c1-3 [APOMORPHINE]
[1]
  Binding: 96.6%
[2]
  Ratio: 2.6
[3]
  Binding: 90.4%
[4]
  Binding: 4 M of drug (M of BSA)-1 and 5.9 M of drug (M of BSA)-1
[5]
  Amount: 0.065%
[6]
  Binding: 0.94 µg/g
[7]
  Binding: 90.7%
[8]
  Binding: 3 M of drug (M of BSA)-1
[9]
  Binding: 0.68 µg/mL
[10]
  Accumulation: 23.1 µg/g
[11]
  Ratio: 2.7
[12]
  Binding: 9063 dpm mg-1
[13]
  Ratio: 1.6
[14]
  Binding: 85.7%
[15]
  Amount: 1.48%
[16]
  Binding: 2.88%
[17]
  Binding: 2.1 M of drug (M of BSA)-1
[18]
  Binding: 6215 dpm mg-1
[19]
  Binding: 94.8%
[20]
  Accumulation: 21.4 µg/g
[21]
  Amount: 0.107%
[22]
  Binding: 93%
[23]
  Ratio: 3.1
[24]
  Accumulation: 20 µg/g
[25]
  Binding: 95.3% and 96.9%
[26]
  Accumulation: 0.561 µg/mL
[27]
  Binding: 86.8%
[28]
  Amount: 0.245%
[29]
  Binding: 3.4 M of drug (M of BSA)-1
[30]
  Binding: 4848 dpm mg-1
[31]
  Binding: 3850 dpm mg-1
[32]
  Binding: 90.4%
[33]
  Binding: 93.5%
[34]
  Accumulation: 69.6 µg/g
[35]
  Binding: 94.9%
